High-throughput results deposited in PubChem by several laboratories.
HNF4A DNA FP = change in binding of human HNF4 alpha to DNA | P41235 | HNF4a-FITC DNA binding, fluorescence polarization, 1 h | activity change, % at 10 µM | actives 0.3% (n = 360,000); in the data active = activity change above about 30%, passing the limit was not always enough
TPT1 inhibitor = C. albicans TPT1 enzyme inhibition; inhibition, % at 5 µM; actives 0.81% (n = 300,000); AID 1962; recombinant caTPT1, FP RNA substrate dephosphorylation;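 active = inhibition above the mean of all tested compounds plus 3 SD, set per screening campaign, cut at about 24% in these data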
aDG glyco act = increases alpha dystroglycan glycosylation; Pro5-aDG cells, alpha-DG glycosylation AlphaScreen (IIH6); 0% Pro5, 100% B10-LARGE cell signal; activation, % at 10 µM; actives 0.22% (n = 360,000);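 active = activation of at least 8% versus controls, or a plate z-score of at least 8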;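 also: Pro5 are CHO cells carrying HIG-tagged alpha-DG that lacks glycosylation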
Rpn11 block = inhibitors of human proteasome Rpn11; human 26S proteasome, Ub4-pepOG fluorescence polarization; 20S core pre-blocked with epoxomicin; inhibition, % at 20 µM; actives 0.59% (n = 360,000);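 active = inhibition at 20 µM, scaled to each plate's controls, above about 33%, limit read from the data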
Target sequence (O00487 whole entry, looked up): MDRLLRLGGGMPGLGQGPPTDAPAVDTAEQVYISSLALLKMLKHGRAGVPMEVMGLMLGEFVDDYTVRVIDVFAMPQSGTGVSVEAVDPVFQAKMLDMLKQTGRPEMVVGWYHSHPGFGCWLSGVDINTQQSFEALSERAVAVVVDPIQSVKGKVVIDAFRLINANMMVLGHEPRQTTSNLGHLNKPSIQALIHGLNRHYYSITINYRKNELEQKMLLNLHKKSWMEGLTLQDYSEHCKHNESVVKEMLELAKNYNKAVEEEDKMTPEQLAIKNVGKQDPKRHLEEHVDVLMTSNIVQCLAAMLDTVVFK
XiGFP reactiv = X-chromosome reactivation activator. XiGFP mouse fibroblasts, % GFP-positive cells imaging, 3 d; cells co-treated with 5-aza-dC sensitizer; scaled so ellipticine positive control = 100%. activation, % at 7.58 µM. actives 0.055% (n = 360,000);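 active = mean normalized replicate activation at least 10% and every replicate at or above 10%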
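material = 68-5-11 XiGFP fibroblast line | medium = DMEM plus 5-aza-dC sensitizer | schedule = 3 days compound exposure | benchmarks = positive control ellipticine, 6 µM final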
CSN inh = blocks human CSN-mediated cullin deneddylation; Purified CSN, SCF-Nedd8-OG deneddylation, fluorescence polarization; AID 651999; inhibition, % at 12.5 µM; Q92905; actives 0.38% (n = 360,000);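 active = pattern-corrected inhibition above about 35%, with an unprinted fluorescence ratio check between 0.5 and 1.5, limit read from the data, passing the limit was not always enough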
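Assay system: HEK293T-derived human Csn5 enzyme; quantity: 0.24 nM enzyme; medium: Tris/NaCl/DTT buffer, pH 7.5; also added: substrate SCFSkp2-Nedd8OG, 10 nM; doses: 12.5 µM compound; schedule: 90 min reaction at room temperature; signal: FP; read-out: % inhibition of substrate cleavage by Csn5; benchmarks: substrate-only high control, full reaction low control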
aDG conf = confirmation of alpha dystroglycan glycosylation activators | shares compounds with aDG glyco act | Pro5-aDG cells, alpha-DG glycosylation, IIH6 AlphaLISA; scaled to LARGE-overexpressing B10 cells as 100% | activation, % at 10 µM (by protocol) | actives 17% (n = 600);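 active = activation of at least 7% in one or more replicates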;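 also: cells exposed to compound for two days before detection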
Numbers stand for hits; 0 = inactive; - = no result given. A selection: hits, their analogues and other compounds. The true share with any hit is near 1.3%.

SMILES	HNF4A DNA FP	TPT1 inhibitor	aDG glyco act	Rpn11 block	XiGFP reactiv	CSN inh	aDG conf
Cc1ccc(Cn2ncc3c(N4CCN(C)CC4)ncnc32)cc1	0	0	0	0	0	0	-
C[C@@H]1CN([C@H](C)CO)S(=O)(=O)c2ccc(C#CC3CCCCC3)cc2O[C@@H]1CN(C)Cc1cccnc1	-	-	-	-	0	-	-
CCCCCNCC(=O)Nc1cccc(C(=O)Nc2cccc(C(F)(F)F)c2)c1	0	0	16	0	0	0	10
C[C@@H]1CN([C@H](C)CO)C(=O)CCCn2cc(nn2)CO[C@@H]1CN(C)C	-	-	-	-	0	-	-
O=C1CC(c2ccccc2)n2nc(NC(=O)C3CCCO3)nc2N1 (stereo unspecified)	0	0	3.1	0	-	0	0
COc1cccc(-c2nc3nc(C)cc(C)n3c2NCc2ccccc2)c1	0	-	5.3	-	0	0	0
Cc1ccc(-c2nn3c(C)nnc3s2)cc1NC(=O)c1ccc(-c2cccc(Cl)c2)o1	0	-	0	-	-	0	-
CCCNC(=O)N1CC(=O)N2[C@H](CO)[C@H](c3ccc(C#Cc4ccccc4)cc3)[C@@H]2C1	-	-	-	-	0	-	-
COCCNc1nc(NCc2ccc(C(C)C)cc2)c2sccc2n1	0	-	7.3	0	0	0	0
COC(=O)C1CCN(C(=O)COC(=O)c2cc(-c3ccccc3)nc3ccc(OC)cc23)CC1	0	-	6.7	0	-	0	0
CCOc1ccc(N2CC(C(=O)N3CCN(c4ccccn4)CC3)CC2=O)cc1 (stereo unspecified)	0	0	10	0	0	0	10
CCc1ccc(C2c3[nH]c4ccccc4c3CCN2C(=O)CN2CCN(CC)CC2)cc1 (stereo unspecified)	0	0	8.0	0	0	0	13
CCN1CCN(c2ccc(NC(=O)COc3ccc(Cl)cc3C)cc2)CC1	0	-	5.2	0	0	0	0
CC(C)(C)c1ccc(OCCCNC2CCCC2)cc1	0	0	6.7	0	0	0	0
COc1ccc2nc(/C(C#N)=C\c3ccc(Oc4ccc([N+](=O)[O-])cn4)cc3)[nH]c2c1	0	0	0	0	0	0	-
C=CCn1c(=O)/c(=C\c2ccccn2)s/c1=C(/C#N)C(=O)NCC1CCCO1 (stereo unspecified)	0	0	0	-	0	0	-
CCCCCCCCCCOC(=O)Cn1c(COc2ccccc2)[n+](C)c2ccccc21	0	0	0	0	0	0	-
COCC(=O)N1CC2(C1)[C@@H](c1ccccc1)[C@H](CO)N2C(=O)c1ccncc1	-	-	-	-	0	-	-
CCC(=O)Nc1ccc2c(c1)C(=O)N(C)[C@H]1CC[C@H](CC(=O)NCCc3ccncc3)O[C@H]1CO2	-	-	-	-	0	-	-
O=c1cc(CN2CCCCC2)c2ccccc2o1	0	-	0	0	0	0	-
C[C@@H]1CN([C@H](C)CO)C(=O)c2cc(-c3ccc(F)cc3)cnc2O[C@H]1CN(C)C(=O)Nc1ccc(F)cc1	-	-	-	-	0	-	-
O=C(CSc1nnc(Cn2nnc3ccccc32)o1)N(Cc1ccc(Cl)cc1)c1ccccc1	0	0	6.4	0	-	0	0
COc1ccc(NC(=O)N(C)C[C@H]2Oc3ccc(NC(=O)Cn4cnnn4)cc3C(=O)N([C@@H](C)CO)C[C@@H]2C)cc1	-	-	-	-	0	-	-
c1cncc(-c2nnc(-c3cccnc3)nn2)c1	0	0	13	0	-	0	7.6
Brc1ccc(CNc2ccc3ncccc3c2)cc1	0	-	2.8	0	0	0	0
CCCC#Cc1cnc2c(c1)C(=O)N([C@H](C)CO)C[C@H](C)[C@H](CN(C)Cc1ccc(C(=O)O)cc1)O2	-	-	-	-	0	-	-
N#C/C(=C\c1ccco1)c1nc2ccccc2s1	0	0	0	0	0	0	-
C=CCN1C(=O)CSC1=Nc1ccc(C(=O)O)cc1	0	0	0	0	0	0	-
